Compounds with a hit are over-represented: about 5.6% of the library has one in this group of screens.
aDG glyco act: increases alpha dystroglycan glycosylation | activation, % at 10 µM | Pro5-aDG cells, alpha-DG glycosylation AlphaScreen (IIH6); 0% Pro5, 100% B10-LARGE cell signal | hit rate 0.22% among 360,000 | AID 624168;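 active means activation of at least 8% versus controls, or a plate z-score of at least 8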;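 further: Pro5 are CHO cells carrying HIG-tagged alpha-DG that lacks glycosylation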
NR3A LBD binder: modulators (binders) of human NR3A ligand-binding domain; NR3A LBD differential scanning fluorimetry, Tm shift; 0% = protein alone, 100% = glycine-bound protein; Tm shift relative to glycine control, % at 25 µM; hit rate 2.5% among 340,000;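 active means melting temperature shift of at least 10% of the positive control shift, at one fixed dose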
MPTP block: permeability transition pore inhibition; isolated mouse mitochondria, Ca2+ swelling absorbance, 30 min; hit rate 1.4% among 360,000; AID 602449; inhibition, % at 10 µM;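 active means inhibition of 50% or more, scaled per plate between neutral and stimulator controls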
UPR CHOP act: activators of apoptotic arm of unfolded protein response (CHOP). activation, % at 10 µM. CHO-CHOP luciferase reporter, UPR activation, luminescence; percent of tunicamycin response over DMSO baseline. hit rate 0.34% among 330,000;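 active means at 10 µM dose, activation of 40% or more, normalized to positive control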
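Test system: CHO CHOP reporter cells. Input: 500 CHO-CHOP cells per well. Medium: F12 with 10% FBS. Technique: luciferase luminescence. Measure: percent activation relative to tunicamycin control. Dosing: 10 µM compound, 0.5% DMSO. Timing: 16-18 h cell attachment, then 6 h compound exposure, 37 °C.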
CHOP inh: inhibitors of CHOP induction in ER stress response; inhibition, % at 10 µM; CHO-K1 CHOP-promoter luciferase, tunicamycin-induced, 15-18 h; hit rate 3.8% among 220,000; AID 2732;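 active means compounds that reduced the stress-induced luciferase reporter signal by more than about 70% of percent inhibition, limit read from the data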
XBP1 UPR activ: adaptive UPR (XBP1) activation; CHO-XBP1 luciferase reporter, IRE1-XBP1 UPR activation, luminescence; percent of tunicamycin response, DMSO as zero; activation, % at 20 µM; hit rate 0.33% among 330,000; AID 463104;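 active means versus positive control, 20 µM dose yields 30% or more activation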
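Material – CHO cell line with stable XBP1 luciferase reporter · Buffer or medium – F12 plus 10% FBS · Compound – single point, 20 µM final compound, 1% DMSO · Schedule – 16-18 h cell attachment at 37 °C, then 6 h compound exposure · Signal – Steady-Glo luminescence read · Benchmarks – high control tunicamycin 10 µg/mL final, low control DMSO vehicle only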
aDG glyco conf: alpha-DG glycosylation activation, confirmation | shares compounds with aDG glyco act | Pro5-aDG cells, IIH6 AlphaLISA; scaled to LARGE-overexpressing B10 cells as 100% | activation, % at 10 µM (by protocol) | hit rate 17% among 600 | AID 651671;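 active means activation of at least 7% in one or more replicates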;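 further: cells exposed to compound for two days before detection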
Of the large screens only hits and unclear results are named; the others gave an inactive call (follow-up assays come after a bar, where shown).

CC(=O)c1cccc(NC(=O)COC(=O)CCC(=O)c2cccs2)c1	none (no result: CHOP inh)
COC(=O)[C@@]1(C)[C@H]2C(=O)N(Cc3ccccc3)C(=O)[C@H]2[C@H]2CN=C(SCc3ccc(C#N)cc3)N21	aDG glyco act 5.6 (no result: CHOP inh) | aDG glyco conf inactive
CCN(C(=O)CSc1nnc(-c2ccc(OC)cc2)n1C(C)C)C1CCS(=O)(=O)C1 (stereo unspecified)	none (no result: CHOP inh)
Cc1ccc(S(=O)(=O)c2c(N)n(-c3ccccc3)c3nc4ccccc4nc23)cc1	none
CCOC(=O)c1c(NC(=O)CSc2nnc(C)c(=O)[nH]2)sc2c1CCCC2	none
CC1(c2nnc(-c3ccccc3)o2)CC(c2ccccc2)=NO1 (stereo unspecified)	none (no result: CHOP inh)
C[C@H]1CN([C@@H](C)CO)S(=O)(=O)c2ccc(Br)cc2O[C@H]1CN(C)C(=O)CN(C)C	aDG glyco act 10 (no result: NR3A LBD binder, UPR CHOP act, CHOP inh, XBP1 UPR activ) | aDG glyco conf inactive
COC/C=C/C1=CC2=CC(=O)C(C)(OC(=O)c3cnc4ccccc4n3)C(=O)C2=CO1 (stereo unspecified)	none (no result: aDG glyco act, NR3A LBD binder, MPTP block, CHOP inh)
C[C@H]1CN([C@@H](C)CO)C(=O)Cc2cc(NC(=O)CCC(F)(F)F)ccc2O[C@H]1CN(C)Cc1ccc(-c2ccccc2)cc1	aDG glyco act 5.7 (no result: CHOP inh) | aDG glyco conf inactive
CCCN(CCC)Cc1cc2ccccc2c2c1COC2	none
Cn1c(CC(=O)Nc2ccccc2F)nnc1SCC(=O)N1CCOCC1	none (no result: CHOP inh)
CC(=O)c1c(COC(=O)c2ccc(C)cc2)nc2ccccc2[n+]1[O-]	aDG glyco act 2.8 | aDG glyco conf inactive
Cc1nc2sccn2c(=O)c1S(=O)(=O)NCc1ccccc1Cl	aDG glyco act 10 (no result: CHOP inh) | aDG glyco conf inactive
O=c1[nH]c2cc3ccccc3cc2nc1-c1nnnn1Cc1ccccc1	none (no result: NR3A LBD binder, UPR CHOP act, CHOP inh, XBP1 UPR activ)
O=C(CSc1nnc(-c2ccc(F)cc2)o1)Nc1ccc(S(=O)(=O)N2CCCC2)cc1	none
CC(=O)Nc1ccc(NC(=O)CSCCc2ccccn2)cc1	aDG glyco act 4.5 | aDG glyco conf inactive
Cc1cccc2cc(CN(CCCN(C)C)C(=S)NCCc3ccccc3)c(=O)[nH]c12	aDG glyco act 4.7 | aDG glyco conf inactive
COc1cccc(NC(=O)Cn2c3ccc(F)cc3c3nc4n(c(=O)c32)CCCS4)c1	none (no result: CHOP inh)
Cc1cccc(C)c1OCc1cc(C(=O)N2CCC(c3ccncc3)CC2)no1	aDG glyco act 6.2 (no result: CHOP inh) | aDG glyco conf inactive
Oc1ccc(C[C@H]2CNC(=S)N2CC2CCCN2C[C@H](Cc2ccc(O)cc2)N2C[C@H](Cc3ccccc3)N(CC3CCCCC3)C2=S)cc1 (stereo partly specified)	aDG glyco act 8.9, NR3A LBD binder 33 (no result: UPR CHOP act, CHOP inh, XBP1 UPR activ) | aDG glyco conf inactive
O=c1[nH]c(C(F)(F)F)nc2c1nc1n2CCC1	none (no result: NR3A LBD binder, UPR CHOP act, CHOP inh, XBP1 UPR activ)
O=C(NCCc1ccccc1)c1cccc(NC(=O)C2CCCC2)c1	none (no result: UPR CHOP act, CHOP inh, XBP1 UPR activ)
CCC1CCCCN1C(=O)CN1C(=O)c2ccccc2S1(=O)=O (stereo unspecified)	aDG glyco act 3.3 (no result: CHOP inh) | aDG glyco conf inactive
CCN(CC)c1ccc(/C=N/NS(=O)(=O)c2cccc([N+](=O)[O-])c2)cc1	none
CC(C)NC(=O)N(C)C[C@H]1Oc2ccc(NC(=O)Cc3ccccc3)cc2C(=O)N([C@H](C)CO)C[C@@H]1C	aDG glyco act 9.5 (no result: CHOP inh) | aDG glyco conf inactive
CCOC(=O)/C=c1\s/c(=C\c2ccc(C(F)(F)F)cc2)c(=O)n1CC(=O)NCc1ccco1	none
COc1ccc(CCN2CC(C(=O)N(C)Cc3cccnc3)CC2=O)cc1OC (stereo unspecified)	none (no result: CHOP inh)
O=C(CNC(=O)c1ccccc1F)NCc1ccncc1	aDG glyco act 5.9 (no result: CHOP inh) | aDG glyco conf inactive
N#Cc1cc2ccc(N3CCOCC3)cc2cc1C#N	aDG glyco act 6.8 (no result: CHOP inh) | aDG glyco conf inactive
Cc1ccc(S(=O)(=O)NC(Cc2ccccc2)C(=O)NN)cc1 (stereo unspecified)	none (no result: CHOP inh)
C[C@H](CO)N1C[C@H](C)[C@@H](CN(C)S(=O)(=O)c2ccccc2)OCCCC[C@H](C)Oc2ccc(NC(=O)CCC(F)(F)F)cc2C1=O	aDG glyco act 3.4 (no result: NR3A LBD binder, UPR CHOP act, CHOP inh, XBP1 UPR activ) | aDG glyco conf inactive
CNC[C@H]1OCc2ccccc2-c2ccccc2C(=O)N([C@H](C)CO)C[C@H]1C	none (no result: NR3A LBD binder, UPR CHOP act, CHOP inh, XBP1 UPR activ)
O=C(CSc1ccncc1)Nc1ccc2ccccc2c1	none
C#Cc1cccc(NC(=O)CSc2nnc(-c3ccc(C(F)(F)F)cn3)o2)c1	aDG glyco act 3.5 | aDG glyco conf inactive
CCC(=O)Nc1cc2nn(-c3ccc(OC)cc3)nc2cc1C	none
O=C(N/N=C/c1cc(Cl)cc([N+](=O)[O-])c1O)C1CC1	none
O=C(c1cc(COc2c(F)cccc2F)on1)N1CCC(c2ccncc2)CC1	aDG glyco act 9.2 | aDG glyco conf inactive
CC(C)c1ccc(NC(=O)C2Cc3c(-c4ccc(Cl)cc4)ccnc3O2)cc1 (stereo unspecified)	aDG glyco act 5.0 (no result: NR3A LBD binder, UPR CHOP act, CHOP inh, XBP1 UPR activ) | aDG glyco conf 6.5
CCCN(C(=O)CSCc1ccc(C)cc1)c1c(N)n(Cc2ccccc2)c(=O)[nH]c1=O	none (no result: NR3A LBD binder, UPR CHOP act, CHOP inh, XBP1 UPR activ)
CC(=O)c1ccc(OC2(C)CCN(Cc3csc4ccccc34)C2)cc1 (stereo unspecified)	none (no result: NR3A LBD binder, UPR CHOP act, CHOP inh, XBP1 UPR activ)
O=C(COC(=O)/C=C/c1cc(Br)ccc1F)NC1CC1	none (no result: CHOP inh)
O=C(/C=C/c1ccco1)Nc1ccc(-c2nc3ccccc3[nH]2)cc1	aDG glyco act 5.0, NR3A LBD binder 30, CHOP inh 96 (no result: UPR CHOP act, XBP1 UPR activ) | aDG glyco conf inactive
CCN(CC)c1ccc(C(=O)O)cc1	none
CCN1CCN(C2=C(NS(=O)(=O)c3ccc(NC(C)=O)cc3)C(=O)c3ccccc3C2=O)CC1	aDG glyco act 6.7, NR3A LBD binder 15 (no result: CHOP inh) | aDG glyco conf inactive
CCOc1ccc(CSc2nc(C)cc(COC)c2C#N)cc1OCC	none (no result: CHOP inh)
CCN(C(=O)c1cc2c(=O)[nH]c3ccc(C)cc3c2s1)c1ccccc1F	none
Cc1cccc(N=C2NC(=O)CS2)c1	aDG glyco act 6.4 | aDG glyco conf inactive
CC(=O)CSc1nnc(-c2ccc3c(c2)OCO3)o1	none
COc1ccc(N(C)S(=O)(=O)c2cccc(C(=O)Nc3cccc(C(=O)NC4CC4)c3)c2)cc1	none (no result: CHOP inh)
C=CCNC(=S)NNC(=O)CCC(O)CCCCC (stereo unspecified)	aDG glyco act 8.4 | aDG glyco conf inactive
Cc1cccc(NC(=O)c2ccc(S(=O)(=O)N3CCCCC3)cc2)n1	none
Cc1nc(NCCc2ccc(S(N)(=O)=O)cc2)c2c(C)c(C)sc2n1	aDG glyco act 8.2 | aDG glyco conf inactive

Source: PubChem (several laboratories)
